Values after ≈ are worked out from the molar mass of the structure shown.
Legend:
Trypanosoma cruzi = assay: Trypanocidal activity against trypomastigotes of Trypanosoma cruzi Tulahuen C2C4 infected in rat L6 cells after 4 days; format: functional, organism-based; details: L6, 96 h
Plasmodium falciparum [1] = assay: Antiplasmodial activity against chloroquine and pyrimethamine-resistant Plasmodium falciparum K1 infected human erythrocytes after 48 hrs by [3H]hypoxanthine uptake; format: functional, organism-based
Summary of the method: (§1)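 Top test concentration was 5.0 µg mL-1.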

L6 = assay: Cytotoxicity against rat L6 cells after 4 days; format: cell-based; details: L6, 96 h
Summary of the method: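 Mammalian-cell cytotoxicity was tested up to a highest concentration of 90 µg mL-1.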

Plasmodium falciparum [2] = assay: Antiplasmodial activity against multi drug-sensitive Plasmodium falciparum NF54 infected human erythrocytes after 48 hrs by [3H]hypoxanthine uptake; format: functional, organism-based; summary of the method: as §1
[3] = test system: Trypanosoma brucei rhodesiense; assay: Trypanocidal activity against Trypanosoma brucei rhodesiense STIB 900 after 72 hrs; format: functional, organism-based

| SMILES | IC50 (Trypanosoma cruzi) [µg/mL] | IC50 (Plasmodium falciparum [1]) [µg/mL] | MIC (L6) [µg/mL] | IC50 (Plasmodium falciparum [2]) [µg/mL] | IC50 [3] [µg/mL] |
| --- | --- | --- | --- | --- | --- |
| CC(=O)c1c(O[C@@H]2O[C@H](CO)[C@@H](O)[C@H](O)[C@H]2O)cc(O)c(-c2c(C)cc(O)c3c2C(=O)c2cccc(O)c2C3=O)c1O [BULBINELONESIDE D] | 6.8 (≈ 11.7 µM) | 0.41 (≈ 0.704 µM) | 90 (≈ 155 µM) | 0.43 (≈ 0.738 µM) | 0.7 (≈ 1.2 µM) |
| COc1c(C(C)=O)c(O)cc(O)c1-c1c(CO)cc(O)c2c1C(=O)c1cccc(O)c1C2=O [GABOROQUINONE A] | 33.1 (≈ 73.5 µM) | 4.8 (≈ 10.7 µM) | > 90 | 4.2 (≈ 9.33 µM) | 5.1 (≈ 11.3 µM) |
| COc1cc(O)c(-c2c(CO)cc(O)c3c2C(=O)c2cccc(O)c2C3=O)c(O)c1C(C)=O [GABOROQUINONE B] | > 90 | > 5 | > 90 | > 5 | 45.5 (≈ 101 µM) |
| COc1cc(O)c(-c2c(C)cc(O)c3c2C(=O)c2cccc(O)c2C3=O)c(O)c1C(C)=O [KNIPHOLONE] | 7.6 (≈ 17.5 µM) | 0.67 (≈ 1.54 µM) | 33 (≈ 76 µM) | 0.91 (≈ 2.09 µM) | 9.3 (≈ 21.4 µM) |

Source: ChEMBL document CHEMBL1150611, “Gaboroquinones A and B and 4'-O-demethylknipholone-4'-O-beta-D-glucopyranoside, phenylanthraquinones from the roots of Bulbine frutescens” (J Nat Prod, 2002)
